In ChEMBL document CHEMBL3243924, “Synthesis and biological activity of 5-fluoro- and 5-methyl-1,3-oxazine-2,6(3H)-dione” (J Med Chem, 1979):

Experiments:
[1] = test system: Enterococcus faecium; experiment: Growth inhibition of Streptococcus faecium assessed as [I]/[S] for 50% growth inhibition in presence of 1 uM to 1 mM 2'-deoxycytidine; type: functional
[2] = test system: Enterococcus faecium; experiment: Growth inhibition of Streptococcus faecium assessed as [I]/[S] for 50% growth inhibition in presence of 1 uM to 1 mM thymidine; type: functional
[3] = Stability of the compound in bacterial growth medium assessed as compound degradation at pH 7.2; conditions: buffer
Method in brief: (§1)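 Compound held in bacterial growth medium at pH 7.2. Degradation was followed as the time-dependent decrease in UV absorbance at 306 nm.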

[4] = Half life in synthetic growth medium at 37 degC
[5] = test system: Enterococcus faecium; experiment: Growth inhibition of Streptococcus faecium assessed as [I]/[S] for 50% growth inhibition in presence of 1 uM to 1 mM uridine; type: functional
[6] = Stability of the compound in bacterial growth medium by UV spectra analysis; method in brief: as §1
[7] = test system: Escherichia coli; experiment: Growth inhibition of Escherichia coli; type: functional
[8] = test system: Enterococcus faecium; experiment: Growth inhibition of Streptococcus faecium; type: functional
[9] = test system: L1210; experiment: Growth inhibition of mouse L1210 cells; type: functional
[10] = test system: Enterococcus faecium; experiment: Growth inhibition of Streptococcus faecium assessed as [I]/[S] for 50% growth inhibition in presence of 1 uM to 1 mM cytidine; type: functional
[11] = test system: Enterococcus faecium; experiment: Growth inhibition of Streptococcus faecium assessed as [I]/[S] for 50% growth inhibition in presence of 1 uM to 1 mM thymine; type: functional
[12] = test system: Enterococcus faecium; experiment: Growth inhibition of Streptococcus faecium assessed as inhibition index [I]/[S] for 50% growth inhibition in presence of 1 uM to 1 mM 2'-deoxyuridine; type: functional
[13] = test system: Enterococcus faecium; experiment: Growth inhibition of Streptococcus faecium assessed as [I]/[S] for 50% growth inhibition in presence of 1 uM to 1 mM uracil; type: functional
[14] = test system: Enterococcus faecium; experiment: Growth inhibition of Streptococcus faecium assessed as [I]/[S] for 50% growth inhibition in presence of 1 uM to 1 mM cytosine; type: functional
[15] = Stability of the compound in mouse […] cell growth medium assessed as compound degradation
[16] = Stability of the compound in synthetic growth medium assessed as compound remaining at 37 degC after 16 hrs; type: physicochemical; conditions: read-out: Stability

| Stability [3] | half-life [4] [h] | Stability [6] | SMILES | Ratio [1] | Ratio [2] | Ratio [5] | ID50 [7] | ID50 [8] | ID50 [9] | Ratio [10] | Ratio [11] | Ratio [12] | Ratio [13] | Ratio [14] | Stability [15] | remaining at 16 h [16] [%] |
| --- | --- | --- | --- | --- | --- | --- | --- | --- | --- | --- | --- | --- | --- | --- | --- | --- |
| Unstable | 4 | Unstable | O=c1[nH]cc(F)c(=O)o1 | 10 | 110 | 90 | 1 ×10⁻⁷ M | 9 ×10⁻⁸ M | 1 ×10⁻⁵ M | 8 | 120 | 100 | 90 | 7 | Unstable |  |
|  |  |  | O=c1cc[nH]c(=O)o1 |  |  |  | 4 ×10⁻⁷ M | 2 ×10⁻⁵ M | 4 ×10⁻⁵ M |  |  |  |  |  |  | 15 |
|  |  |  | Cc1c[nH]c(=O)oc1=O |  |  |  | 3 ×10⁻⁴ M | >1 ×10⁻⁴ M | >1 ×10⁻⁴ M |  |  |  |  |  |  |  |
